Three molecules from ChEMBL document CHEMBL1121996, “A new stable prostacyclin mimic, 7-oxoprostaglandin I2” (J Med Chem, 1982) can be followed below.

Each structure is given as a SMILES string. pEC50: −log10 of the molar value.

Assay [1] has as its system Canis familiaris. Kind of assay: Percent change in coronary resistance produced by the compound on dogs by intravenous infusion rate of 50 ng/kg/min. In kind it is functional, Canis lupus familiaris. The method, boiled down: (§1)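 The compound was infused into a femoral vein at increasing concentrations, each dose level for 3 min. Mean peripheral blood pressure was taken in the femoral artery and heart rate by cardiotachometer. Total and coronary vascular resistance were calculated as blood pressure divided by the corresponding flow. Values are maximum changes as percent of resting values.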

For assay [2], the target named is Adenylate cyclase type 1 (Homo sapiens) (UniProt Q08828). Kind of assay: Activation of human platelet adenylate cyclase at the concentration of 10 uMol. In kind it is functional. Put shortly: (§2)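 Adenylate cyclase in membranes prepared from human platelet-rich plasma, compound tested as Na salt. Activity is given as percent (mean ± SE) of measurable enzyme activity without drug, n = 8, with significance tested against the respective control. The method follows ref 17.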

Assay [3] has as its system Canis familiaris. Kind of assay: Percent change in total peripheral resistance produced by the compound on dogs by intravenous infusion rate of 50 ng/kg/min. In kind it is functional, Canis lupus familiaris. Put shortly:
as §1

Assay [4] relates to Canis familiaris. Kind of assay: Percent change in blood pressure produced by the compound on dogs by intravenous infusion rate of 50 ng/kg/min. The format is functional, Canis lupus familiaris. Put shortly:
as §1

For another assay, the species on record is Homo sapiens. The assay can be described thus: Inhibitory concentration of compound in human platelet rich plasma against 2 umol of ADP-induced aggregation. The format is functional.
The subject of assay [5] is Canis familiaris. The assay can be described thus: Percent change in heart rate produced by the compound on dogs by intravenous infusion rate of 50 ng/kg/min. In kind it is functional, Canis lupus familiaris. The method, boiled down: as §1
In assay [6] the test system is Canis familiaris. Kind of assay: Percent change in cardiac out put produced by the compound on dogs by intravenous infusion rate of 50 ng/kg/min. The format is functional, Canis lupus familiaris, Heart. Put shortly:
as §1

Assay [7] addresses Adenylate cyclase type 1 (Homo sapiens) (UniProt Q08828). Kind of assay: Activation of human platelet adenylate cyclase at the concentration of 1 uMol. In kind it is functional. The method, boiled down: as §2
For another assay, the species on record is Bos taurus. Kind of assay: Effective concentration of compound for relaxation of bovine coronary artery. In kind it is functional.
The test system of assay [8] is Canis familiaris. The assay can be described thus: Percent change in coronary resistance produced by the compound on dogs by intravenous infusion rate of 1000 ng/kg/min. The format is functional, Canis lupus familiaris. Put shortly: as §1
Assay [9] has as its system Canis familiaris. Kind of assay: Percent change in cardiac out put produced by the compound on dogs by intravenous infusion rate of 5000 ng/kg/min. The format is functional, Canis lupus familiaris, Heart. The method, boiled down:
as §1

For assay [10], the system named is Canis familiaris. Kind of assay: Percent change in blood pressure produced by the compound on dogs by intravenous infusion rate of 500 ng/kg/min. In kind it is functional, Canis lupus familiaris. Put shortly: as §1
For assay [11], the system named is Canis familiaris. The assay can be described thus: Percent change in total peripheral resistance produced by the compound on dogs by intravenous infusion rate of 5000 ng/kg/min. In kind it is functional, Canis lupus familiaris. The method, boiled down: as §1
The subject of assay [12] is Canis familiaris. Kind of assay: Percent change in coronary resistance produced by the compound on dogs by intravenous infusion rate of 5000 ng/kg/min. The format is functional, Canis lupus familiaris. Put shortly:
as §1

Assay [13] deals with Canis familiaris. The assay can be described thus: Percent change in cardiac out put produced by the compound on dogs by intravenous infusion rate of 1000 ng/kg/min. The format is functional, Canis lupus familiaris, Heart. Put shortly:
as §1

Assay [14] relates to Canis familiaris. Kind of assay: Percent change in cardiac out put produced by the compound on dogs by intravenous infusion rate of 500 ng/kg/min. In kind it is functional, Canis lupus familiaris, Heart. The method, boiled down:
as §1

Assay [15] deals with Canis familiaris. The assay can be described thus: Percent change in coronary resistance produced by the compound on dogs by intravenous infusion rate of 500 ng/kg/min. The format is functional, Canis lupus familiaris. The method, boiled down:
as §1

Assay [16] has as its system Canis familiaris. The assay can be described thus: Percent change in heart rate produced by the compound on dogs by intravenous infusion rate of 500 ng/kg/min. The format is functional, Canis lupus familiaris. The method, boiled down:
as §1

The test system of assay [17] is Canis familiaris. Kind of assay: Percent change in blood pressure produced by the compound on dogs by intravenous infusion rate of 1000 ng/kg/min. In kind it is functional, Canis lupus familiaris. The method, boiled down:
as §1

Assay [18] deals with Canis familiaris. The assay can be described thus: Percent change in blood pressure produced by the compound on dogs by intravenous infusion rate of 5000 ng/kg/min. The format is functional, Canis lupus familiaris. The method, boiled down: as §1
For assay [19], the system named is Canis familiaris. The assay can be described thus: Percent change in total peripheral resistance produced by the compound on dogs by intravenous infusion rate of 1000 ng/kg/min. The format is functional, Canis lupus familiaris. The method, boiled down:
as §1

For assay [20], the system named is Canis familiaris. Kind of assay: Percent change in heart rate produced by the compound on dogs by intravenous infusion rate of 1000 ng/kg/min. In kind it is functional, Canis lupus familiaris. The method, boiled down: as §1
Assay [21] has as its system Canis familiaris. Kind of assay: Percent change in total peripheral resistance produced by the compound on dogs by intravenous infusion rate of 500 ng/kg/min. In kind it is functional, Canis lupus familiaris. Put shortly: as §1
For assay [22], the system named is Canis familiaris. The assay can be described thus: Percent change in heart rate produced by the compound on dogs by intravenous infusion rate of 5000 ng/kg/min. The format is functional, Canis lupus familiaris. Put shortly:
as §1

Sequence of Adenylate cyclase type 1 (Homo sapiens) (Q08828 whole entry, looked up): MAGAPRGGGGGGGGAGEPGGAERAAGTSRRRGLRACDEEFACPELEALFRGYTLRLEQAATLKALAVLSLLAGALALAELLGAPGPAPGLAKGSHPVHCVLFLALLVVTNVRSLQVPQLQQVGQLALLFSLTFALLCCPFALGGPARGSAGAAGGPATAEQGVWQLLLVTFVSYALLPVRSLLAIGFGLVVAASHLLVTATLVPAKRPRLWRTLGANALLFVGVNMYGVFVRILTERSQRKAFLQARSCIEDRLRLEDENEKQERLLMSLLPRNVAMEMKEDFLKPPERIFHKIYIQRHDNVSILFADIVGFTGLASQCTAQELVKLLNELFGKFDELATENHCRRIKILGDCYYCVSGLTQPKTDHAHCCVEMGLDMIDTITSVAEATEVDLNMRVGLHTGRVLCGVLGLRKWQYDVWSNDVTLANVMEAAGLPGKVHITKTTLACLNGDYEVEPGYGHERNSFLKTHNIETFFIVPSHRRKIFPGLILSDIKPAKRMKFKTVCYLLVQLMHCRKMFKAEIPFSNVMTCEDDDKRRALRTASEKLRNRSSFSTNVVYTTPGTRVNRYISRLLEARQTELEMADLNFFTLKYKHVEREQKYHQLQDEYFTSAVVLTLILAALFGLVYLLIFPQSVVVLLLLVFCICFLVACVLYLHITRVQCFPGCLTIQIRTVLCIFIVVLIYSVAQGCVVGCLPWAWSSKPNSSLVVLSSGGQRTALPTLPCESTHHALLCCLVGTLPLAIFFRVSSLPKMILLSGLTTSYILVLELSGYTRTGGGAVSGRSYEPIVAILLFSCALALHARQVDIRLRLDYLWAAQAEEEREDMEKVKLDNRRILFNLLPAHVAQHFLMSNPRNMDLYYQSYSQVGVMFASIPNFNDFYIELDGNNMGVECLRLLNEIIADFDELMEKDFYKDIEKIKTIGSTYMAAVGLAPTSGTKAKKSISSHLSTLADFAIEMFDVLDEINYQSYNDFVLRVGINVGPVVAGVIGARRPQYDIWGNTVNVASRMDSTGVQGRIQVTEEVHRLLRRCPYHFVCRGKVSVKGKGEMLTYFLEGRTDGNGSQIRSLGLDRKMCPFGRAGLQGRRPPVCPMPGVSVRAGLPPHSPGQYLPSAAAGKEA

What is called IC50 is the concentration that inhibits the measured activity by half. Higher therefore signals a need for much substance. For orientation: pEC50 means the negative decadic logarithm of the EC50, by convention in mol/L. With `CCCCC[C@H](O)/C=C/[C@@H]1[C@H]2C/C(=C/CCCC(=O)[O-])O[C@H]2C[C@H]1O.[Na+]` [EPOPROSTENOL SODIUM], the Hemodynamic change is -2.8% in the assay with Canis familiaris [1]; -11.5% in the assay on Canis familiaris [3]; -13.6% in the assay on Canis familiaris [4]; 3.6% in the assay on Canis familiaris [5]; -5.6% in the assay with Canis familiaris [6]. The Activity turned out to be 1740% in assay [2] and 374% in [7]. Half-maximal inhibition in the assay listed under Homo sapiens (IC50) required 1 ng/mL. This molecule also showed a negative logarithm of the EC50 (pEC50) in the assay listed under Bos taurus of 7.37.
With `CCCCC[C@H](O)/C=C/[C@@H]1[C@H]2C(=O)/C(=C/CCCC(=O)[O-])O[C@H]2C[C@H]1O.[Na+]`, 15 ng/mL corresponded to half-maximal inhibition in the assay listed under Homo sapiens (IC50).
In the case of `CCCCC[C@H](O)/C=C/[C@H]1[C@H](O)CC2O/C(=C\CCCC(=O)[O-])C(=O)[C@@H]21.[Na+]` (stereo partly drawn), the Hemodynamic change is -6.1% in the assay with Canis familiaris [8]; -22.3% with Canis familiaris [9]; -8.1% with Canis familiaris [10]; -40.7% in the assay with Canis familiaris [11]; -28.8% with Canis familiaris [12]; -3.9% in the assay with Canis familiaris [13]. In addition, the Hemodynamic change in the assay on Canis familiaris [14] is listed as -1.6%; with Canis familiaris [15], -2.2%; in the assay on Canis familiaris [16], 0%; in the assay on Canis familiaris [17], -13.3%; in the assay on Canis familiaris [18], -49%; in the assay on Canis familiaris [19], -13.3%. For the same molecule, the Hemodynamic change in the assay with Canis familiaris [20] is given as -2%; with Canis familiaris [21], -8.3%; in the assay on Canis familiaris [22], -13.8%. The values for the Activity in assay [2] and in assay [7] were 825% and 239%, respectively. This molecule also gave a negative-log EC50 (pEC50) in the assay filed under Bos taurus of 6.40.
